Screening data from PubChem BioAssay.
This is a sample that favours compounds with a hit; in the whole collection about 6.7% have one here.
CSC inhib: cancer stem cell viability inhibitors, primary screen, luminescence; cancer stem cell-like cells viability; inhibition, % at 7.5 µM; 300,000 compounds, 1.1% hits; AID 2717, 2010; in the data active means inhibition above about 75%; tested in HMLE shEcad cells
PREPL inh: PREPL enzyme inhibitors, primary screen, biochemical, fluorescence polarization | inhibition, % at 5.96 µM | 320,000 compounds, 0.68% hits | Prolyl endopeptidase-like (Homo sapiens), Q4J6C6 | recombinant PREPL, fluorescence polarization activity-based probe; in the data active means inhibition above about 43%;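 further: 0% = enzyme with DMSO and 100% = wells lacking enzyme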
Target sequence (Q4J6C6 whole entry, looked up): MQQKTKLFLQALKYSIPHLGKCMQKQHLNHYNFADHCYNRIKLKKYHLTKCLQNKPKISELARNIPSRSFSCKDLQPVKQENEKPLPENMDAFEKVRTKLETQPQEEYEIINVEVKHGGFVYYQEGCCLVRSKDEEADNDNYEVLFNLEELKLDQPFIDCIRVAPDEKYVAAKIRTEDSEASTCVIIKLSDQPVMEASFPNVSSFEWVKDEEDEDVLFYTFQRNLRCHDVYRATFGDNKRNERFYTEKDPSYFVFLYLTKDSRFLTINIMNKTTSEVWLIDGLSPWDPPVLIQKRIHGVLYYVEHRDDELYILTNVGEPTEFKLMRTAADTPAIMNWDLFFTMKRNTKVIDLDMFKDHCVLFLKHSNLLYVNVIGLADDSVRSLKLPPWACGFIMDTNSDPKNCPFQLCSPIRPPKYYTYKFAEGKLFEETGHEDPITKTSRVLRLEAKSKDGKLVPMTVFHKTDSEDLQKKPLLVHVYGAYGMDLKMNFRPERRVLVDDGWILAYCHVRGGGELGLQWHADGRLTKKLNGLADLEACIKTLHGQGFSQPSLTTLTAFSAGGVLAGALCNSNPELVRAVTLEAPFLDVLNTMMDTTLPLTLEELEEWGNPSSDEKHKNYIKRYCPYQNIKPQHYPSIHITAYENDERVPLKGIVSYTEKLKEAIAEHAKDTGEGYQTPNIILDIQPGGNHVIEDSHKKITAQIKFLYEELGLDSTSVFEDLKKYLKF
Beta cell apopt: inhibitors of cytokine-induced beta cell apoptosis, primary screen, luminescence. INS-1E cytokine-induced death, ATP luminescence, 48 h; percent of positive-control rescue, neutral wells zero. AID 435005, 2010. protection from apoptosis, % (test concentration not listed). 300,000 compounds, 0.8% hits;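 active means Every replicate reaches about 75%, or at least half do and their mean reaches it too, limit read from the data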;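 further: 0% = cytokine-treated negative control wells and 100% = positive control rescue; higher means more ATP so stronger rescue from cytokine killing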
NR3A LBD binder: binders of NR3A ligand-binding domain, primary screen, biophysical, differential scanning fluorimetry, uHTS. NR3A LBD differential scanning fluorimetry, Tm shift; 0% = protein alone, 100% = glycine-bound protein. Tm shift relative to glycine control, % at 25 µM. 340,000 compounds, 2.5% hits;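 active means melting temperature shift of at least 10% of the positive control shift, at one fixed dose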
CHOP inh: inhibitors of CHOP promoter induction, primary screen, cell-based, unfolded protein response, luciferase reporter | CHO-K1 CHOP-promoter luciferase, tunicamycin-induced, 15-18 h | inhibition, % at 10 µM | 220,000 compounds, 3.8% hits;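 active means compounds that reduced the stress-induced luciferase reporter signal by more than about 70% of percent inhibition, limit read from the data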;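 further: 0% = tunicamycin plus vehicle and 100% = wells without tunicamycin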
T cruzi inh: inhibitors of intracellular T. cruzi growth, primary screen, luminescence, NIH3T3 host cells; T. cruzi beta-gal in NIH3T3, 90 h; inhibition, % (test concentration not listed); 300,000 compounds, 1.4% hits;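 active means mean inhibition across valid replicates above about 55%, limit read from the data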;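 further: signal also drops with host cell toxicity which is not excluded here; 0% = plate median of DMSO wells and 100% = zero luminescence signal; higher percent means less beta-gal luminescence so fewer parasites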
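System: mouse NIH/3T3 fibroblasts infected with β-gal-expressing T. cruzi Tulahuen C4 / Input: NIH/3T3 cells, 5,000 per well / Buffer or medium: Low-serum DMEM with 2% FBS / Probe or stimulus: 5000 reporter trypomastigotes per well / Schedule: ≥90 h infection period, 3 h prior cell attachment / Measured by: GalScreen luminescence, 60 min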
The depositor's hits bear a star; ? = inconclusive; . = no result shown.

SMILES	CSC inhib	PREPL inh	Beta cell apopt	NR3A LBD binder	CHOP inh	T cruzi inh
CCC(=O)NC(c1ccc(C)cc1)c1cc(Cl)c2cccnc2c1O (configuration not stated)	.	0	88*	-27	.	.
CC1=NOC(=O)/C1=C\c1ccc(-c2ccc(Cl)c(C(=O)O)c2)o1	.	.	.	3	4	0
CCN1CCN(c2ccc(NC(=O)c3ccc(Br)o3)cc2)CC1	.	.	.	-2	.	-1
COc1ccc(NC(=O)Cn2nnc(-c3ccccc3NC(=O)c3cccs3)n2)cc1	-1	4	29	10*	73*	-24
Cc1cccc(C)c1Nc1nnc(SCc2nc3ccccc3c(=O)[nH]2)s1	-6	1	-6	32*	27	8
CSc1ccccc1C(=O)N(CC1CCCO1)c1c(N)n(Cc2ccccc2)c(=O)[nH]c1=O (configuration not stated)	-1	2	-6	2	.	-2
Cc1ccccc1OCc1ccc(C(=O)N2CC(C)OC(C)C2)o1 (configuration not stated)	.	19	-1	-4	.	3
COc1ccc(C(CCN2CCCCC2)c2c(OC)cc(OC)c3c(-c4ccccc4)cc(=O)oc23)cc1 (configuration not stated)	-8	6	86*	-5	12	43
CC(=O)Nc1ccc(S(=O)(=O)Nc2nccc(/C=C/c3ccc(Cl)cc3)n2)cc1	11	3	1	12*	10	-8
CC1=Nc2ccccc2/C1=C\c1nc(-c2ccc(C(F)(F)F)cc2)oc1O	-7	8	-2	27*	-24	16
CCOC(=O)Cc1nnc(NC(=O)CCc2ccccc2)s1	12	11	3	2	.	3
CCc1ccc(N(CC(=O)Nc2nc3ccc(C)cc3s2)S(=O)(=O)c2c(C)noc2C)cc1	106*	-44	.	8	83*	41
CC(=O)Nc1ccc(Nc2cc(C)nc3c(-c4ccccc4)cnn23)cc1	58	37	1	33*	21	.
C/C(=N\NC(=O)c1ccccc1Cl)c1ccccn1	33	-1	93*	1	.	55*
Cc1cc(C)c2c(N)c(C(=O)c3ccc(Cl)cc3)sc2n1	34	10	12	-12	-8	45
CCN(C(=O)CSc1n[nH]c(N)n1)C1CCCCC1	-20	9	-11	0	.	.
Clc1ccc(CSc2nnnn2-c2ccc3c(c2)OCO3)c(Cl)c1	82*	-48	0	-4	36	11
Cc1c(C(=O)Nc2ccccc2)c2ccc(C(F)(F)F)cc2n1O	39	3	0	0	.	-11
CC(C)(C)c1ccc(S(=O)(=O)NCC(=O)N2CCCC2)cc1	.	-2	.	2	.	-10
Cc1cccnc1NC(=O)CNC(=O)COc1ccccc1	.	-7	-11	-1	.	-8
O=C(CSc1nc(CCC2CCCC2)nc2ccccc12)NCc1ccc2c(c1)OCO2	17	4	-1	1	95*	22
Cc1ccc(C(=O)CCC(=O)Nc2ccc(Cl)c(S(=O)(=O)Nc3cccc(Cl)c3)c2)cc1	-1	-3	-8	24*	55	9
COc1cc(/C=C2/SC(=S)N(CCC(=O)Nc3ccccc3)C2=O)cc(OC)c1OC	14	10	14	-3	.	5
O=C(NCCCN1CCOCC1)c1ccc(Sc2ccccc2Cl)c([N+](=O)[O-])c1	52	2	12	18*	33	12
CCNc1nc(SCCOc2ccc(Cl)cc2Cl)nc(N(C)C)n1	.	.	.	-22	91*	31
SMILES	CSC inhib	PREPL inh	Beta cell apopt	NR3A LBD binder	CHOP inh	T cruzi inh
Oc1cc(OCc2ccccc2)ccc1-c1[nH]ncc1-c1ccccc1	47	9	5	17*	5	1
CCC(C)Oc1ccc(/C=C/c2[nH]c(=O)[nH]c(=O)c2[N+](=O)[O-])cc1OC (configuration not stated)	2	16	.	3	22	-3
O=C(c1ccco1)N(CCCN1CCOCC1)c1nc(-c2ccc(F)cc2)cs1	1	14	7	-4	41	69*
CC(C)(C)c1cc(C(=O)NCCN2CCCC2)cc(C(C)(C)C)c1	-3	-1	6	-2	33	71*
CN(c1ccccc1)S(=O)(=O)c1cccc(NC(=O)CN2C(=O)NC3(CCCC3)C2=O)c1	.	.	.	1	.	.
COc1ccccc1NC(=S)N1CCNC(=O)C1CC(=O)Nc1cccc(C)c1 (configuration not stated)	-2	6	0	0	-12	-3
O=C(Nc1ccc(N2CCN(C(=O)c3ccccc3)CC2)c(Cl)c1)c1ccc(Br)o1	-9	16	20	-1	85*	43
O=C1CNC(=O)c2c(nc3n2CCC3)N1	-13	9	2	11*	4	-17
COc1ccc(C=C2C=C(C(C)(C)C)C(=O)C(C(C)(C)C)=C2)cc1OC	?	6	-4	3	.	75*
C/C(=N\NC(=O)C1CCCN(S(=O)(=O)c2ccccc2)C1)c1cccnc1 (configuration not stated)	-10	-9	-5	-1	-10	-6
Cc1ccccc1NC(=O)NC1(C(=O)NCc2ccco2)CCCCC1	-15	-1	-3	-1	.	-3
CCC(C)Sc1cc(-c2nc3cc(C)ccn3c2NC2CCCCC2)ccc1OC (configuration not stated)	.	7	.	-16	.	.
Cc1ccc(OCCn2c(=S)[nH]c3ccccc32)c(C(C)C)c1	101*	11	9	-2	.	21
Cc1ccc(NC(=O)C(=O)NCCCN2CCOCC2)c(C)c1	-3	12	-4	-1	4	-3
Oc1ccc(N=Nc2n[nH]c(-c3ccc(Cl)cc3)n2)cc1	52	7	-5	24*	75*	4
O=C(CSc1nc2sc3c(c2c(=O)n1-c1ccccc1)CCCC3)NCc1ccco1	.	7	.	2	84*	35
Fc1cccc(C[n+]2csc3ccccc32)c1	.	-3	8	5	32	55*
